One assay has as its system HL-60. As to the kind of experiment: Antiproliferative activity against human HL60 cells. The class given is functional, cell-based. In short, it runs like this:
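Human myeloid leukemia HL-60 cells; antiproliferative IC50 (µM) by a previously described protocol, each series repeated independently at least two to three times.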

Assay [1] concerns the target T1, Tubulin (Homo sapiens) (UniProt P68371+Q9H4B7+P0DPH7+P68366+Q13509+Q71U36+P04350+Q3ZCM7+P07437+P68363+Q9BQE3+Q6PEY2+Q13885+Q9BVA1+Q9BUF5). In words: Inhibition of tubulin polymerization at 10 ug/ml. The class given is protein-complex assay. In short, it runs like this:
(§1)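 Kit-based tubulin assembly assay with compounds dissolved in DMSO. All components go into wells held at 0 °C and a baseline is set at 340 nm. Assembly is read at 0 °C and then at 37 °C. Results are percent inhibition against a vehicle control at each tested concentration.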

Assay [2] concerns the target T1, Tubulin (Homo sapiens). As to the kind of experiment: Inhibition of tubulin polymerization at 1 ug/ml. It is filed as protein-complex assay. An outline of the steps: as §1
Assay [3] concerns the target T1, Tubulin (Homo sapiens). As to the kind of experiment: Inhibition of tubulin polymerization at 3 ug/ml. The class given is protein-complex assay. An outline of the steps:
as §1

Assay [4] concerns the target T1, Tubulin (Homo sapiens). As to the kind of experiment: Inhibition of tubulin polymerization at 20 ug/ml. The class given is protein-complex assay.

Active and inactive are the calls of the source. The calls are words filed in the database; no cut-off is given here. Where only a bound is given, the exact number is not on record here.

As for `CCOC(=O)c1ccc(Oc2ccc(OC)c(F)c2)cc1`, in the assay on HL-60, 3.5 µM corresponded to half-maximal inhibition (IC50). Further, the inhibition on Tubulin (Homo sapiens) [1] is 12.5%.

`CCOC(=O)c1ccc(Oc2ccc(OC)cc2)cc1O` had a 50% inhibitory concentration (IC50) with HL-60 of more than 30 µM. `COC(=O)c1cccc(Oc2ccc(OC)c(F)c2)c1` registered a half-inhibitory concentration (IC50) in the assay with HL-60 of more than 20 µM. With `COc1ccc(Oc2c(OC)cccc2OC)cc1F`, the IC50 in the assay with HL-60 was more than 20 µM.

Molecule `CCOC(=O)c1ccc(Oc2ccc(Cl)cc2)cc1` displayed an IC50 in the assay with HL-60 of more than 20 µM. Molecule `COc1ccc(Oc2ccc(C(=O)O)cc2)cc1F` gave an IC50 in the assay on HL-60 of more than 30 µM.

In the assay with HL-60, `COc1ccc(S(=O)(=O)Nc2cccnc2Nc2ccc(O)cc2)cc1` [ABT-751] came in with an IC50 of 0.34 µM. Further, the inhibition stood at 96.3% on Tubulin (Homo sapiens) [1], 40% against Tubulin (Homo sapiens) [2] and 74.6% at Tubulin (Homo sapiens) [3]. For `CCOC(=O)c1ccc(Oc2ccc(F)c(F)c2)cc1O`, the IC50 with HL-60 is more than 30 µM. As for `CCOC(=O)c1ccc(Oc2ccc(C#N)cc2)cc1`, in the assay on HL-60, the IC50 was more than 20 µM.

`CCOC(=O)c1ccc(Oc2ccc(OC)c(OC)c2)cc1` registered an IC50 in the assay with HL-60 of more than 20 µM. Same read-out and setting: in the case of `CCOC(=O)c1ccc(Oc2ccc(N(C)C)cc2)cc1` it was more than 20 µM. The molecule `COc1ccc(Oc2ccc(C(=O)NC3CC3)cc2)cc1F` came in with an IC50 with HL-60 of 14.1 µM. The molecule further registered an inhibition against Tubulin (Homo sapiens) [1] of 8.7%. In the assay on HL-60, `COC(=O)c1ccc(Oc2ccc(OC)cc2)c(I)c1` returned an IC50 of more than 20 µM.

In turn, `COC(=O)c1ccc(Oc2ccc(OC)c(OC)c2)c([N+](=O)[O-])c1` came in with an IC50 with HL-60 of more than 20 µM. `COC(=O)c1cccc(Oc2ccc(OC)cc2)c1` came in with an IC50 in the assay on HL-60 of more than 20 µM. For `CCOC(=O)c1ccc(Oc2ccc(N(C)C)cc2)cc1O`, in the assay with HL-60, the half-maximal inhibitory concentration (IC50) was more than 30 µM. The molecule `CCOC(=O)c1ccc(Oc2ccc(OC)c(F)c2)cc1O` returned an IC50 in the assay with HL-60 of more than 30 µM. The same measure, in the same setting: in the case of `COC(=O)c1ccc(Oc2ccc(OC)c(OC)c2)c(N)c1` it was more than 20 µM; in that of `COc1ccc(Oc2ccc(C(=O)NCCc3ccccc3)cc2)cc1F`, 20.6 µM.

In the assay with HL-60, `COC(=O)c1ccc(Oc2ccc(OC)cc2)c(N)c1` yielded an IC50 of more than 20 µM. Same read-out and setting: in the case of `COC(=O)c1cccc(Oc2ccc(N(C)C)cc2)c1` it was more than 20 µM; in that of `COC(=O)c1ccc(Oc2ccc(OC)cc2)c([N+](=O)[O-])c1`, more than 20 µM. Same read-out and setting: in the case of `CCOC(=O)c1ccc(Oc2ccc(F)c(F)c2)cc1` it was more than 30 µM. In the assay on HL-60, `CCOC(=O)c1ccc(Oc2ccc(OC)c(OC)c2)cc1O` showed an IC50 of 1.5 µM. Besides, the inhibition against Tubulin (Homo sapiens) [1] turned out to be 5.5%; against Tubulin (Homo sapiens) [4], 13.3%. Turning to `COc1cccc(OC)c1Oc1ccc(C#N)cc1`, the IC50 with HL-60 was more than 20 µM. `CCOC(=O)c1ccc(Oc2ccc(OC)cc2)cc1` returned an IC50 in the assay on HL-60 of more than 20 µM. `COc1cccc(OC)c1Oc1ccc(N(C)C)cc1` showed an IC50 in the assay on HL-60 of 11.4 µM. Besides, the inhibition at Tubulin (Homo sapiens) [1] stood at 12.5%. Molecule `COc1ccc(Oc2ccc(C(=O)N(C)OC)cc2)cc1F` yielded an IC50 with HL-60 of more than 30 µM. With `COC(=O)c1cccc(Oc2ccc(C#N)cc2)c1`, in the assay with HL-60, the IC50 is more than 20 µM.

As for `COC(=O)c1ccc(Oc2ccc(OC)c(OC)c2)c(I)c1`, in the assay with HL-60, the IC50 is 5.62 µM. Also, the outcome at Tubulin (Homo sapiens) [1] was inactive.

A word on the IC50: it is the point on the concentration scale where inhibition reaches its midpoint. Lower therefore signals greater potency. The inhibition is the percentage by which the read-out fell short of the control.

These data come from ChEMBL document CHEMBL1139136, “Synthesis of novel diaryl ethers and their evaluation as antimitotic agents” (Bioorg Med Chem Lett, 2007).
